Results from ChEMBL document CHEMBL5634186, “Structure-Activity Relationship Study of Biselyngbyolide B Reveals Mitochondrial Fission-Induced Cytotoxicity in Cancer” (ACS Med Chem Lett, 2024).
Calls of active or inactive are those of the source. No cut-off for these calls is given here.

Columns and labels:
[1] = Cytotoxicity against HEK293 cells assessed as reduction in cell viability incubated for 16 hrs by MTT assay; type: toxicity, cell-based; settings: human
HCT-116 [2] = test: Anticancer activity against human HCT-116 cells assessed as inhibition of cell viability incubated for 16 hrs by MTT assay; type: functional, cell-based; settings: HCT-116, 16 h
HCT-116 [3] = test: Induction of mitochondrial membrane potential loss in human HCT-116 cells at 0.5 to 1 uM incubated for 16 hrs by mitotracker red staining based confocal microscope analysis; type: functional, cell-based; settings: dose 0.5-1 µM
Procedure, shortened: (§1)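 HCT116 cells treated 16 h with compound (0.5 or 1 μM where dosed); stained 30 min with MitoTracker Deep Red FM (membrane potential) or CellROX Red FM (ROS); confocal imaging; mean fluorescence intensity quantified from five fields.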

HCT-116 [4] = test: Induction of ROS generation in human HCT-116 cells at 0.5 to 1 uM incubated for 16 hrs by CellROX Red staining based confocal microscope analysis; type: functional, cell-based; settings: dose 0.5-1 µM; procedure, shortened: as §1
HCT-116 [5] = test: Induction of mitochondrial fission in human HCT-116 cells assessed as increase in DRP1 phosphorylation at S616 at 0.5 to 1 uM incubated for 8 to 24 hrs by immunoblotting analysis; type: functional, cell-based; settings: dose 0.5-1 µM, time 8-24 hrs
Procedure, shortened: (§2)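 Immunoblot in HCT116 cells: p-DRP1 S616, p-DRP1 S637, DRP1, Mitofusin1, Mitofusin2 and MFF over time (0, 8, 16, 24 h); p-DRP1 S616, S637, DRP1, Mitofusin1 and OPA at 0.5 and 1 μM. β-Actin loading control.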

HCT-116 [6] = test: Induction of mitochondrial fission in human HCT-116 cells assessed as decrease in DRP1 phosphorylation at S637 at 0.5 to 1 uM incubated for 8 to 24 hrs by immunoblotting analysis; type: functional, cell-based; settings: dose 0.5-1 µM, time 8-24 hrs; procedure, shortened: as §2
HCT-116 [7] = test: Induction of ROS production in human HCT-116 cells assessed as deterioration of mitochondrial length and area at 1 uM incubated for 16 hrs in presence of CellLight Mitochondria-GFP by confocal microscopy analysis; type: functional, cell-based
Procedure, shortened: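 HCT116 cells transfected with CellLight Mitochondria-GFP, treated 1 μM for 16 h; confocal images quantified for mitochondrial length and area.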

| Structure (SMILES) | IC50 (HCT-116 [2]) | IC50 at 16 h [1] | Activity (HCT-116 [3]) | Activity (HCT-116 [4]) | Activity (HCT-116 [5]) | Activity (HCT-116 [6]) | Activity (HCT-116 [7]) |
| --- | --- | --- | --- | --- | --- | --- | --- |
| C/C=C/C/C(C)=C\[C@@H]1C/C=C/C=C/C[C@H](C)/C=C(\C)[C@@H](OC)C/C=C/[C@@H](O)CC(=O)O1 | 8.9 µM | 18.1 µM | – | – | – | – | – |
| CCCCC[C@@H]1C/C=C/C=C/C[C@H](C)/C=C(\C)[C@@H](OC)C/C=C/[C@@H](O)CC(=O)O1 | 23 µM | 20.2 µM | inactive | inactive | Active | inactive | Active |
| CCCCC[C@H]1C/C=C/C=C/C[C@H](C)/C=C(\C)[C@@H](OC)C/C=C/[C@@H](O)CC(=O)O1 | 8.1 µM | 14.3 µM | – | – | – | – | – |
| C/C=C/C/C(C)=C\[C@H]1C/C=C/C=C/C[C@H](C)/C=C(\C)[C@@H](OC)C/C=C/[C@@H](O)CC(=O)O1 | 3.2 µM | 20.6 µM | – | – | – | – | – |

More lines, main results first:

| IC50 (HCT-116 [2]) | Structure (SMILES) | IC50 at 16 h [1] | Activity (HCT-116 [3]) | Activity (HCT-116 [4]) | Activity (HCT-116 [5]) | Activity (HCT-116 [6]) | Activity (HCT-116 [7]) |
| --- | --- | --- | --- | --- | --- | --- | --- |
| 6.9 µM | C/C=C/C/C(C)=C\[C@H]1C/C=C/C=C/C[C@H](C)/C=C(\C)[C@@H](O)C/C=C/[C@@H](O)CC(=O)O1 | 21.6 µM | – | – | – | – | – |
| 8.1 µM | CCCC/C(C)=C\[C@H]1C/C=C/C=C/C[C@H](C)/C=C(\C)[C@@H](OC)C/C=C/[C@@H](O)CC(=O)O1 | 11.3 µM | – | – | – | – | – |
